Reference: ChEMBL document CHEMBL5352442, “Structure-based design, synthesis and evaluation of a novel family of PEX5-PEX14 interaction inhibitors against Trypanosoma” (Eur J Med Chem, 2022)
pEC50, pIC50, pKd: −log10 of the molar value.

system: not listed separately; assay: Binding affinity to Ni-NTA-ATTO647-labeled N-terminal His-tagged Trypanosoma brucei PEX14 (19 to 84 residues) expressed in Escherichia coli BL21 assessed as dissociation constant by MST assay
Procedure, shortened: (§1)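 PEX14 N-terminal domain (aa 19–84, N-His), purified by Ni-NTA and then SEC in PBS, labeled with Ni-NTA-ATTO647 at protein:label 2:1 for 1 h at room temperature in the dark. Buffer: 50 mM Tris-HCl pH 7.4, 150 mM NaCl, 10 mM MgCl2, 0.0125% Tween 20. Labeled protein 200 nM with inhibitor serial dilution, 5% DMSO. Triplicates; Kd from MST fit; mean of n = 3.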

| Compound | pKd |
| --- | --- |
| CCN1C(=O)c2ccccc2Oc2cc(NC(=O)Cc3ccc(F)cc3)ccc21 | 3.88 |
| CCN1C(=O)c2ccccc2Oc2cc(NC(=O)Cc3ccc(Cl)cc3)ccc21 | 3.41 |
| CCN1C(=O)c2ccccc2Oc2cc(NS(=O)(=O)c3ccccc3)ccc21 | 4.70 |
| CCN1C(=O)c2ccccc2Sc2cc(NC(=O)Cc3ccc(F)cc3)ccc21 | 3.02 |
| CCN1C(=O)c2ccccc2Oc2cc(NC(=O)Cc3cccc(Cl)c3)ccc21 | 4.36 |
| CCN1C(=O)c2ccccc2Oc2cc(NC(=O)Cc3cscn3)ccc21 | 1.21 |
| CCN1C(=O)c2ccccc2Oc2cc(NC(=O)Oc3ccccc3)ccc21 | 3.63 |
| CCN1C(=O)c2ccccc2Oc2cc(NC(=O)Cn3nnc4ccccc43)ccc21 | 4.85 |
| CCN1C(=O)c2ccccc2Oc2cc(NS(=O)(=O)Cc3ccccc3)ccc21 | 3.80 |
| CCN1C(=O)c2ccccc2Oc2cc(NC(=O)Cc3cccc4ccccc34)ccc21 | 3.83 |
| CCN1C(=O)c2ccccc2Oc2cc(NC(=O)Cc3cccnc3)ccc21 | 2.84 |
| CCN1C(=O)c2ccccc2Oc2cc(NC(=O)Cc3ccsc3)ccc21 | 4.54 |
| CCN1C(=O)c2ccccc2Oc2cc(NC(=O)[C@@H](N)c3ccccc3)ccc21 | 3.20 |
| CS(=O)(=O)N1C(=O)c2ccccc2Oc2cc(NC(=O)Cc3ccc(F)cc3)ccc21 | 5.70 |
| CCN1C(=O)c2ccccc2Oc2cc(NC(=O)Cc3c[nH]c4ccccc34)ccc21 | 4.89 |
| COC(=O)N1C(=O)c2ccccc2Oc2cc(NC(=O)Cc3ccc(F)cc3)ccc21 | 3.43 |
| CCN1C(=O)c2ccccc2Oc2cc(NC(=O)[C@@H](NC(=O)OC(C)(C)C)c3ccccc3)ccc21 | 3.42 |
| CC(C)N1C(=O)c2cccnc2Sc2cc(NC(=O)Cc3ccc(F)cc3)ccc21 | 4.62 |
| CCN1C(=O)c2ccccc2Oc2cc(NC(=O)Cc3cnccn3)ccc21 | 3.08 |

system: Trypanosoma brucei brucei; assay: Trypanocidal activity against bloodstream form of Trypanosoma brucei brucei incubated for 66 hrs by resazurin dye based assay; format: functional, organism-based
Procedure, shortened: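 T. b. brucei Lister 427 bloodstream form in HMI-11 with 10% FBS, 37 °C, 5% CO2. Ten-point 1:1 serial dilutions in quadruplicate; final 2×10^3 parasites/mL. After 66 h, resazurin was added and plates incubated to 72 h. Fluorescence ex 530/em 585 nm, medium background subtracted, survival normalized to no-compound well. IC50 from sigmoidal nonlinear regression.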

| Compound | pIC50 |
| --- | --- |
| CCN1C(=O)c2ccccc2Oc2cc(NC(=O)Cc3ccc(F)cc3)ccc21 | 5.09 |
| CCN1C(=O)c2ccccc2Oc2cc(NC(=O)Cc3ccc(Cl)cc3)ccc21 | 5.27 |
| CCN1C(=O)c2ccccc2Oc2cc(NS(=O)(=O)c3ccccc3)ccc21 | 5.15 |
| CCN1C(=O)c2ccccc2Sc2cc(NC(=O)Cc3ccc(F)cc3)ccc21 | 5.27 |
| CCN1C(=O)c2ccccc2Oc2cc(NC(=O)Cc3cccc(Cl)c3)ccc21 | 5.13 |
| CCN1C(=O)c2ccccc2Oc2cc(NC(=O)Cc3cscn3)ccc21 | 4.24 |
| CCN1C(=O)c2ccccc2Oc2cc(NC(=O)Oc3ccccc3)ccc21 | 4.28 |
| CCN1C(=O)c2ccccc2Oc2cc(NC(=O)Cn3nnc4ccccc43)ccc21 | 5.10 |
| CCN1C(=O)c2ccccc2Oc2cc(NS(=O)(=O)Cc3ccccc3)ccc21 | 4.71 |
| CCN1C(=O)c2ccccc2Oc2cc(NC(=O)Cc3cccc4ccccc34)ccc21 | 5.20 |
| CCN1C(=O)c2ccccc2Oc2cc(NC(=O)Cc3cccnc3)ccc21 | 4.53 |
| CCN1C(=O)c2ccccc2Oc2cc(NC(=O)Cc3ccsc3)ccc21 | 5.08 |
| CCN1C(=O)c2ccccc2Oc2cc(NC(=O)[C@@H](N)c3ccccc3)ccc21 | 4.87 |
| CS(=O)(=O)N1C(=O)c2ccccc2Oc2cc(NC(=O)Cc3ccc(F)cc3)ccc21 | 4.71 |
| CCN1C(=O)c2ccccc2Oc2cc(NC(=O)Cc3c[nH]c4ccccc34)ccc21 | 4.86 |
| COC(=O)N1C(=O)c2ccccc2Oc2cc(NC(=O)Cc3ccc(F)cc3)ccc21 | 5.11 |
| CCN1C(=O)c2ccccc2Oc2cc(NC(=O)[C@@H](NC(=O)OC(C)(C)C)c3ccccc3)ccc21 | 4.23 |
| CC(C)N1C(=O)c2cccnc2Sc2cc(NC(=O)Cc3ccc(F)cc3)ccc21 | 6.07 |
| O=C(Cc1ccc(F)cc1)Nc1ccc2c(c1)Oc1ccccc1C(=O)N2 | 4.68 |
| COC(=O)CN1C(=O)c2ccccc2Oc2cc(NC(=O)Cc3ccc(F)cc3)ccc21 | 4.94 |
| CCN1C(=O)c2ccccc2Oc2cc(NC(=O)Cc3ccccc3)ccc21 | 4.87 |
| CCN1C(=O)c2ccccc2Oc2cc(NC(=O)Cc3cnccn3)ccc21 | 4.32 |

system: not listed separately; assay: Inhibition of biotinylated PEX5 (unknown origin)/N-terminal His-tagged Trypanosoma brucei PEX14 (19 to 84 residues) expressed in Escherichia coli BL21 by AlphaScreen assay
Procedure, shortened: (§2)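 Streptavidin donor and Ni-chelate acceptor beads each 5 μg/mL. Inhibitor serial dilutions at constant 5% DMSO.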

| Compound | pEC50 |
| --- | --- |
| CCN1C(=O)c2ccccc2Oc2cc(NC(=O)Cc3ccc(F)cc3)ccc21 | 3.06 |
| CCN1C(=O)c2ccccc2Oc2cc(NC(=O)Cc3ccc(Cl)cc3)ccc21 | 4.27 |
| CCN1C(=O)c2ccccc2Oc2cc(NS(=O)(=O)c3ccccc3)ccc21 | 3.03 |
| CCN1C(=O)c2ccccc2Sc2cc(NC(=O)Cc3ccc(F)cc3)ccc21 | 3.64 |
| CCN1C(=O)c2ccccc2Oc2cc(NC(=O)Cc3cccc(Cl)c3)ccc21 | 3.30 |
| CCN1C(=O)c2ccccc2Oc2cc(NC(=O)Oc3ccccc3)ccc21 | 3.60 |
| CCN1C(=O)c2ccccc2Oc2cc(NC(=O)Cn3nnc4ccccc43)ccc21 | 3.45 |
| CCN1C(=O)c2ccccc2Oc2cc(NS(=O)(=O)Cc3ccccc3)ccc21 | 2.44 |
| CCN1C(=O)c2ccccc2Oc2cc(NC(=O)Cc3cccc4ccccc34)ccc21 | 4.16 |
| CC(C)N1C(=O)c2cccnc2[S+]([O-])c2cc(NC(=O)Cc3ccc(F)cc3)ccc21 (stereo unspecified) | 2.76 |
| CCN1C(=O)c2ccccc2Oc2cc(NC(=O)Cc3cccnc3)ccc21 | 3.07 |
| CCN1C(=O)c2ccccc2Oc2cc(NC(=O)Cc3ccsc3)ccc21 | 3.08 |
| CCN1C(=O)c2ccccc2Oc2cc(NC(=O)[C@@H](N)c3ccccc3)ccc21 | 3.60 |
| CS(=O)(=O)N1C(=O)c2ccccc2Oc2cc(NC(=O)Cc3ccc(F)cc3)ccc21 | 3.37 |
| CCN1C(=O)c2ccccc2Oc2cc(NC(=O)Cc3c[nH]c4ccccc34)ccc21 | 3.96 |
| COC(=O)N1C(=O)c2ccccc2Oc2cc(NC(=O)Cc3ccc(F)cc3)ccc21 | 3.32 |
| CCN1C(=O)c2ccccc2Oc2cc(NC(=O)[C@@H](NC(=O)OC(C)(C)C)c3ccccc3)ccc21 | 3.50 |
| CC(C)N1C(=O)c2cccnc2Sc2cc(NC(=O)Cc3ccc(F)cc3)ccc21 | 2.98 |
| O=C(Cc1ccc(F)cc1)Nc1ccc2c(c1)Oc1ccccc1C(=O)N2 | 1.96 |
| COC(=O)CN1C(=O)c2ccccc2Oc2cc(NC(=O)Cc3ccc(F)cc3)ccc21 | 2.14 |
| CCN1C(=O)c2ccccc2Oc2cc(NC(=O)Cc3ccccc3)ccc21 | 2.96 |
| CCN1C(=O)c2ccccc2Oc2cc(NC(=O)Cc3cnccn3)ccc21 | 3.13 |

system: not listed separately; assay: Binding affinity to Ni-NTA-ATTO647-labeled N-terminal His-tagged Trypanosoma cruzi PEX14 (19 to 84 residues) expressed in Escherichia coli BL21 assessed as dissociation constant by MST assay; procedure, shortened: as §1

| Compound | pKd |
| --- | --- |
| CCN1C(=O)c2ccccc2Oc2cc(NC(=O)Cc3ccc(F)cc3)ccc21 | 3.91 |
| CCN1C(=O)c2ccccc2Oc2cc(NC(=O)Cc3ccc(Cl)cc3)ccc21 | 2.55 |
| CCN1C(=O)c2ccccc2Oc2cc(NS(=O)(=O)c3ccccc3)ccc21 | 4.92 |
| CCN1C(=O)c2ccccc2Sc2cc(NC(=O)Cc3ccc(F)cc3)ccc21 | 4.25 |
| CCN1C(=O)c2ccccc2Oc2cc(NC(=O)Cc3cccc(Cl)c3)ccc21 | 4.19 |
| CCN1C(=O)c2ccccc2Oc2cc(NC(=O)Cc3cscn3)ccc21 | 2.77 |
| CCN1C(=O)c2ccccc2Oc2cc(NC(=O)Oc3ccccc3)ccc21 | 1.00 |
| CCN1C(=O)c2ccccc2Oc2cc(NC(=O)Cn3nnc4ccccc43)ccc21 | 5.52 |
| CCN1C(=O)c2ccccc2Oc2cc(NS(=O)(=O)Cc3ccccc3)ccc21 | 3.60 |
| CCN1C(=O)c2ccccc2Oc2cc(NC(=O)Cc3cccc4ccccc34)ccc21 | 4.38 |
| CCN1C(=O)c2ccccc2Oc2cc(NC(=O)Cc3cccnc3)ccc21 | 2.46 |
| CCN1C(=O)c2ccccc2Oc2cc(NC(=O)Cc3ccsc3)ccc21 | 5.05 |
| CCN1C(=O)c2ccccc2Oc2cc(NC(=O)[C@@H](N)c3ccccc3)ccc21 | 1.99 |
| CS(=O)(=O)N1C(=O)c2ccccc2Oc2cc(NC(=O)Cc3ccc(F)cc3)ccc21 | 2.52 |
| CCN1C(=O)c2ccccc2Oc2cc(NC(=O)Cc3c[nH]c4ccccc34)ccc21 | 5.05 |
| COC(=O)N1C(=O)c2ccccc2Oc2cc(NC(=O)Cc3ccc(F)cc3)ccc21 | 3.59 |
| CCN1C(=O)c2ccccc2Oc2cc(NC(=O)[C@@H](NC(=O)OC(C)(C)C)c3ccccc3)ccc21 | 5.70 |
| CC(C)N1C(=O)c2cccnc2Sc2cc(NC(=O)Cc3ccc(F)cc3)ccc21 | 5.30 |

system: not listed separately; assay: Inhibition of biotinylated PEX5 (unknown origin)/N-terminal His-tagged Trypanosoma cruzi PEX14 (19 to 84 residues) expressed in Escherichia coli BL21 by AlphaScreen assay; procedure, shortened: as §2

| Compound | pEC50 |
| --- | --- |
| CCN1C(=O)c2ccccc2Oc2cc(NC(=O)Cc3ccc(F)cc3)ccc21 | 2.34 |
| CCN1C(=O)c2ccccc2Oc2cc(NC(=O)Cc3ccc(Cl)cc3)ccc21 | 2.63 |
| CCN1C(=O)c2ccccc2Oc2cc(NS(=O)(=O)c3ccccc3)ccc21 | 3.11 |
| CCN1C(=O)c2ccccc2Sc2cc(NC(=O)Cc3ccc(F)cc3)ccc21 | 3.20 |
| CCN1C(=O)c2ccccc2Oc2cc(NC(=O)Cc3cccc(Cl)c3)ccc21 | 2.53 |
| CCN1C(=O)c2ccccc2Oc2cc(NC(=O)Oc3ccccc3)ccc21 | 2.45 |
| CCN1C(=O)c2ccccc2Oc2cc(NC(=O)Cn3nnc4ccccc43)ccc21 | 1.89 |
| CCN1C(=O)c2ccccc2Oc2cc(NS(=O)(=O)Cc3ccccc3)ccc21 | 2.17 |
| CCN1C(=O)c2ccccc2Oc2cc(NC(=O)Cc3cccc4ccccc34)ccc21 | 2.35 |
| CCN1C(=O)c2ccccc2Oc2cc(NC(=O)Cc3cccnc3)ccc21 | 2.91 |
| CCN1C(=O)c2ccccc2Oc2cc(NC(=O)Cc3ccsc3)ccc21 | 2.63 |
| CCN1C(=O)c2ccccc2Oc2cc(NC(=O)[C@@H](N)c3ccccc3)ccc21 | 3.38 |
| CS(=O)(=O)N1C(=O)c2ccccc2Oc2cc(NC(=O)Cc3ccc(F)cc3)ccc21 | 1.99 |
| CCN1C(=O)c2ccccc2Oc2cc(NC(=O)Cc3c[nH]c4ccccc34)ccc21 | 3.17 |
| CCN1C(=O)c2ccccc2Oc2cc(NC(=O)[C@@H](NC(=O)OC(C)(C)C)c3ccccc3)ccc21 | 2.79 |
| CC(C)N1C(=O)c2cccnc2Sc2cc(NC(=O)Cc3ccc(F)cc3)ccc21 | 2.64 |
| O=C(Cc1ccc(F)cc1)Nc1ccc2c(c1)Oc1ccccc1C(=O)N2 | 3.26 |
| COC(=O)CN1C(=O)c2ccccc2Oc2cc(NC(=O)Cc3ccc(F)cc3)ccc21 | 2.34 |
| CCN1C(=O)c2ccccc2Oc2cc(NC(=O)Cc3ccccc3)ccc21 | 3.10 |
| CCN1C(=O)c2ccccc2Oc2cc(NC(=O)Cc3cnccn3)ccc21 | 2.71 |
